Source: ChEMBL document CHEMBL1144142, “Lyso-PAF analogues and lysophosphatidylcholines from the marine sponge Spirastrella abata as inhibitors of cholesterol biosynthesis” (J Nat Prod, 1999)
Converted amounts (≈) assume the structure as drawn. The source made the active and inactive calls. No cut-off for these calls is given here.

Key:
Format in all cases: functional, cell-based
[1] = (§1) Inhibition of cholesterol biosynthesis in human chang liver cells assessed as conversion of lanosterol into cholesterol
Procedure, shortened: (§2)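 Chang liver cells (ATCC CCL 13) seeded at 5×10^4 per 15-mm dish in MEM + 10% FBS; on day 2 washed, held 4 h in serum-free Hepatozyme-SFM, pretreated 2 h with compound, then labeled acetate (2.5 μCi/well) for 2 h. Cells lysed in 0.1 N NaOH, saponified (6% KOH/MeOH), nonsaponifiable lipids extracted in n-hexane, separated by TLC (C6H6-Me2CO 19:1), radioactive spots quantified by phosphor imaging.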

chang liver [2] = test: as §1; procedure, shortened: as §2
chang liver [3] = test: Inhibition of cholesterol biosynthesis in human chang liver cells assessed as suppression of lanosterol; procedure, shortened: as §2
chang liver [4] = test: Inhibition of cholesterol biosynthesis in human chang liver cells assessed as suppression of cholesterol level; procedure, shortened: as §2

Structure (SMILES)	IC50 [1] [µg/mL]	Activity (chang liver [2])	Activity (chang liver [3])	Activity (chang liver [4])
CCCCCCC1CC1CCCCCCCCCC(=O)OC[C@@H](O)COP(=O)([O-])OCC[N+](C)(C)C (some centres not stated)	60 (≈ 112 µM)	Dose-dependent effect	inactive	
CC[C@H](C)C(=O)O[C@H]1CCC=C2C=C[C@H](C)[C@H](CC[C@@H]3C[C@@H](O)CC(=O)O3)[C@H]21			Active	Active
CCCCCCCCCCCCCCCCOC[C@@H](O)COP(=O)([O-])OCC[N+](C)(C)C	422 (≈ 876 µM)	Dose-dependent effect		
CC(C)CCCCCCCCCCCCCCOC[C@@H](O)COP(=O)([O-])OCC[N+](C)(C)C	320 (≈ 646 µM)	Dose-dependent effect		

More lines, main results first:

IC50 [1] [µg/mL]	Structure (SMILES)	Activity (chang liver [2])	Activity (chang liver [3])	Activity (chang liver [4])
121 (≈ 238 µM)	CCCCCCCCCCCCC/C=C\CCCOC[C@@H](O)COP(=O)([O-])OCC[N+](C)(C)C	Dose-dependent effect		
21 (≈ 38.2 µM)	CCCCCC/C=C\CCCCCCCCCCCC(=O)OC[C@@H](O)COP(=O)([O-])OCC[N+](C)(C)C	Dose-dependent effect		
174 (≈ 343 µM)	CCCCCCCCCCCCCC/C=C\CCOC[C@@H](O)COP(=O)([O-])OCC[N+](C)(C)C	Dose-dependent effect		
125 (≈ 246 µM)	CCCCCC/C=C\CCCCCCCCCCOC[C@@H](O)COP(=O)([O-])OCC[N+](C)(C)C	Dose-dependent effect		
